An excerpt weighted towards active compounds, which were near 11% of everything screened.
M1 antag – antagonists of rat M1 muscarinic receptor; AID 628; 64,000 tested, 3.4% active; B-score at 10 µM; CHO-M1 cells, Fluo-4 calcium, ACh EC80 antagonist mode; stronger effect = lower value; P08482;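 active = calcium fluorescence response, raw or row-and-column corrected B-score, differing from the plate sample mean either way at a set confidence level, mostly lower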
D1 mod – allosteric modulators of human D1 dopamine receptor; HEK293 D1, CRE-luciferase, dopamine EC30 potentiation; actives deviate in either direction; P21728; 58,000 tested, 5.9% active; B-score at 10 µM;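 active = luminescence count or its row- and column-corrected plate score outside the 99.7% band of the plate's sample wells, on either side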
mHtt clearance – mutant huntingtin protein clearance. inhibition, % at 1.5 µM. AID 853. HeLa Exon1htt(103Q)mCFP, aggregate imaging; zero = plate's median compound well. 47,000 tested, 0.42% active;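 active = inhibition of aggregate fluorescence above about 70%, also judged a hit by eye on the cell image, limit read from the data, passing the limit was not always enough; inconclusive = no rule stated for this call; inactive = not judged a hit on image review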;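 note: cells exposed to compound for three days before fixation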
SF-1 act – SF-1 (human) activation | Q13285 | CHO-K1 Gal4-SF-1 LBD luciferase reporter; % increase over DMSO SF-1-specific signal | activation, % at 10 µM | 65,000 tested, 1.9% active | AID 522;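 active = activation above the mean activation of all tested compounds plus 3 SD, cut at about 50% in these data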
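Test system: CHO-K1 cells with Gal4–hSF-1 LBD chimera plus Gal4-driven luciferase; Input: 4,000 cells/well; Compound: 10 µM only; Times: 20 h compound treatment, 37 °C; Measured by: steady-glow luciferase luminescence, read after 15 min reagent incubation; Measure: percent activation versus DMSO; Control set: DMSO and mock-transfected background; Replicates: one test per compound.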
RORa activator – RORA (human) activation | P35398 | CHO-K1 Gal4-RORA LBD luciferase reporter, luminescence; percent increase over mock-subtracted basal signal | activation, % at 10 µM | 65,000 tested, 1.5% active | AID 560;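 active = activation above the mean of all tested compounds plus 3 SD, cut at about 49% in these data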;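 note: 0% = DMSO-treated RORA cells and 100% = added signal equal to DMSO minus mock-transfected cells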
Target sequence (P35398 whole entry, looked up, the tested form may be a part): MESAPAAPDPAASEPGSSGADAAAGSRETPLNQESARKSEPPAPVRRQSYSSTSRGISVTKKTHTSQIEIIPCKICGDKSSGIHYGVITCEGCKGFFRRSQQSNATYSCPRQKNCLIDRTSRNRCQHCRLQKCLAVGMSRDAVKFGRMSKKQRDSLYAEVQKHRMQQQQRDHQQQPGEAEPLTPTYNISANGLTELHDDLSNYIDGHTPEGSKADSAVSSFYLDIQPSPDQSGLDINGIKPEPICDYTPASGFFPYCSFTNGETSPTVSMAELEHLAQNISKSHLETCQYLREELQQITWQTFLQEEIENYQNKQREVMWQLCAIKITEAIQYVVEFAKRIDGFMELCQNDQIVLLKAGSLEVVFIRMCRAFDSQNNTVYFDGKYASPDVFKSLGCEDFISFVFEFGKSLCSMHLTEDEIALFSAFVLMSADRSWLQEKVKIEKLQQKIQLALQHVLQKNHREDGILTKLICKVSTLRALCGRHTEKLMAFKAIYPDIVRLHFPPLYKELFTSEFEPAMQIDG
M1 ag – M1 muscarinic receptor agonism | CHO-M1 cells, Fluo-4 calcium fluorescence, agonist mode; stronger effect = higher value | B-score at 10 µM | AID 626 | 64,000 tested, 3% active;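 active = fluorescence rise, raw or as B-score row- and column-corrected plate score, outside the 99.7% band of its plate's samples, either direction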
D1 PAM confirm – D1 receptor (human) allosteric modulation, confirmed; HEK293 D1 CRE-luciferase, dopamine EC30 potentiation; stronger effect = higher value; AID 642; luminescence at 10 µM; shares compounds with D1 mod; 2,200 tested, 88% active;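 active = luminescence in either of two replicates above the same-plate mean plus 3 SD of the low-dose dopamine control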
D1 no dopamine – D1 (human) signaling in absence of dopamine. HEK293 D1 CRE-luciferase, luminescence, no dopamine; stronger effect = higher value. shares compounds with D1 mod. 1,900 tested, 0.8% active. luminescence at 10 µM; in the data active = luminescence above about 3900
Isoprot counter – isoproterenol response counter-screen activity for D1 modulators. shares compounds with D1 mod. HEK293 D1 CRE-luciferase, isoproterenol EC30 counter-screen. calls only at 10 µM. 2,200 tested, 63% active;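 active = luminescence in either replicate above plate mean of wells with a partly effective reference agonist dose plus 3 SD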;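 note: isoproterenol raises cAMP through native beta-adrenoceptor Gs so signal bypasses D1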
The depositor's hits bear a star; i = inactive; u = inconclusive; x = no result given; + = active, no number.

SMILES	M1 antag	D1 mod	mHtt clearance	SF-1 act	RORa activator	M1 ag	D1 PAM confirm	D1 no dopamine	Isoprot counter
CCOC(=O)C(CC)n1nc(C)n2c(cc3occc32)c1=O (stereo unspecified)	x	x	-2	x	x	x	x	x	x
N#CC1=C(N)S[C@H](C(=O)C23CC4CC(CC(C4)C2)C3)[C@H]1c1ccncc1	-0.095	12*	52	5	-7	-0.22	12784*	1676	+
Cc1nnc(NC(=O)C2c3ccccc3Oc3ccccc32)s1	x	x	18	x	x	x	x	x	x
CC(C)COC(=O)c1ccc2c(c1O)C(=O)c1ccccc1C2=O	x	x	-20	x	x	x	x	x	x
CCOC(=O)c1ccc(CSc2nnc(N)s2)cc1	0.22	3.7*	x	25	23	-0.45	10844*	x	+
CCS(=O)(=O)n1nc(-c2ccccc2)nc1NCc1ccco1	0.1	9.8*	x	-1	33	-0.057	9056*	1636	+
CCN(CCCNC(=O)CN(C)S(=O)(=O)c1cccc2nsnc12)c1cccc(C)c1	-0.36	3.5*	40	-22	-7	-0.27	13504*	1728	i
CCOC(=O)c1[nH]c2ccc(F)cc2c1NC(=O)CN1CCc2cc(OC)c(OC)cc2C1	0.071	1.7*	-59	4	27	0.91	9280*	1680	+
CCOC(=O)C1=C(CN2c3ccccc3CC2C)NC(=O)NC1c1ccccc1 (stereo unspecified)	x	x	-10	x	x	x	x	x	x
N#Cc1c(N)nc(SCc2ccccc2)c(C#N)c1-c1ccco1	0.35	4.2*	0	-14	-6	-0.64	9744*	1440	+
COc1ccc(NC(=O)CSc2nc3ccccc3c(=O)n2-c2ccc3c(c2)OCO3)c(OC)c1	-0.89	3.9*	-26	24	3	-0.34	8076*	1568	+
CCOC(=O)c1nnn(-c2nonc2N)c1-c1ccc(OC)cc1	-1	11*	x	-5	14	-0.28	22732*	1492	+
Cc1noc(C)c1S(=O)(=O)N1CCCC(C(=O)NCc2ccccn2)C1 (stereo unspecified)	0.25	4.2*	x	1	14	-0.47	6380*	1568	i
Cc1c(NC(=O)CC(=O)Nc2c(C)n(C)n(-c3ccccc3)c2=O)c(=O)n(-c2ccccc2)n1C	-0.11	x	48	-5	-18	-0.086	x	x	x
O=C(CN(CC1CCCO1)C(=O)CNS(=O)(=O)c1ccc(Cl)cc1)NCC1CCCO1 (stereo unspecified)	x	x	29	x	x	x	x	x	x
CCOC(=O)C(C)Oc1cccc2c(=O)n(CC(=O)NCc3ccco3)ccc12 (stereo unspecified)	-0.074	3.3*	-118	-8	-1	-0.62	6652*	1628	i
COc1ccc(CNc2oc(-c3ccccc3)nc2C#N)cc1	0.83	10*	x	7	-6	-1.7	18596*	1724	+
COc1cccc(Cn2c(-c3cccs3)noc2=O)c1	-0.056	3.9*	x	-12	1	-0.46	8904*	x	+
CCOC(=O)c1cccc(NC(=O)CCc2nc(-c3ccccc3F)no2)c1	0.26	3*	-23	-2	-13	-0.77	7612	2088	i
COc1ccc(/C=C(/C#N)c2cccnc2)cc1OC	0.15	34*	x	-8	-16	0.83	21544*	1648	+
COc1ccccc1-c1nnc(SCC(=O)Nc2c(Cl)cccc2Cl)o1	-0.58	-0.35	-13	5	-26	0.0072	x	x	x
CCn1c(=O)c(C(=O)NCc2cccnc2)c(O)c2ccccc21	0.57	4.8*	-63	-11	-6	-0.96	13308*	1676	i
NC1=NC(c2ccc(F)cc2)n2c(nc3ccccc32)N1 (stereo unspecified)	0.97	-0.44	38	5	-7	0.84	x	x	x
CCn1nnnc1-c1ccc(OC)c(S(=O)(=O)NCCc2ccccc2)c1	0.27	0.067	x	-11	-3	-0.8	x	x	x
CCOc1cc(-c2c(C)c(CC)nc(N)c2C#N)ccc1O	0.61	1.9*	x	-11	4	-0.054	10600*	1960	+
CCCCCCn1c(NCC)nc2c1c(=O)[nH]c(=O)n2C	-0.11	5.3*	6	-5	-4	0.56	9696*	1604	+

Screening results (PubChem)
